Data reported in ChEMBL document CHEMBL1121537, “Anticoccidial derivatives of 6-azauracil. 3. Synthesis, high activity, and short plasma half-life of 1-phenyl-6-azauracils containing sulfonamide substituents” (J Med Chem, 1980).

What was measured:
[1] = Half life in plasma of young cockerels; format: ADME, organism-based, Gallus gallus; conditions: male, chicken
Summary of the method: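 Plasma half-life in young cockerels, about 10 days old, determined by a previously described method.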

[2] = tested on: Eimeria tenella; experiment: Minimum effective concentration required to prevent formation of detectable lesions in Eimeria tenella infected leghorn cockerels.; format: functional; conditions: read-out: MEC
Summary of the method: (§1)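 Leghorn cockerels infected with Eimeria tenella, screened by a modified version of a published screening method. The minimum effective concentration, in ppm, is the lowest level that prevents detectable lesions.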

[3] = tested on: Gallus gallus; experiment: Plasma level measured 3h after oral administration of 4-5 mg/kg body weight in young cockerels; format: functional, organism-based
Summary of the method: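 Young cockerels, about 10 days old, given 4-5 mg/kg body weight orally; drug level in plasma measured 3 h after dosing, in mcg/mL.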

[4] = tested on: Eimeria tenella; experiment: The compound was evaluated for the variations in the vulnerability to Eimeria tenella; format: functional; conditions: read-out: MEC
[5] = tested on: Eimeria acervulina; experiment: The compound was evaluated for the variations in the vulnerability to Eimeria acervulina; format: functional; conditions: read-out: MEC
[6] = tested on: Eimeria brunetti; experiment: The compound was evaluated for the variations in the vulnerability to Eimeria brunetti; format: functional; conditions: read-out: MEC
[7] = tested on: Eimeria necatrix; experiment: The compound was evaluated for the variations in the vulnerability to Eimeria necatrix; format: functional; conditions: read-out: MEC
[8] = Half life in plasma of older birds; format: ADME, organism-based, Gallus gallus; conditions: chicken
Summary of the method: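 Plasma half-life in older birds, about 9-10 weeks old, determined by a previously described method.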

[9] = tested on: Gallus gallus; experiment: Plasma level measured 3h after oral administration of 4-5 mg/kg body weight in older birds; format: functional, organism-based
Summary of the method: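 Older birds, about 9-10 weeks old, given 4-5 mg/kg body weight orally; drug level in plasma measured 3 h after dosing, in mcg/mL.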

[10] = species: Gallus gallus; experiment: The compound was evaluate for the minimum amount required to prevent formation of detectable disease lesions against Eimeria tenella infections.; format: functional; summary of the method: as §1
[11] = tested on: Eimeria tenella; experiment: The compound was evaluated for the variations in the vulnerability to Eimeria tenella,; format: functional; conditions: read-out: MEC
[12] = tested on: Eimeria acervulina; experiment: The compound was evaluated for the variations in the vulnerability to Eimeria acervulina; value ranges from 15-30; format: functional; conditions: read-out: MEC
[13] = tested on: Eimeria maxima; experiment: The compound was evaluated for the variations in the vulnerability to Eimeria maxima; format: functional; conditions: read-out: MEC

| Compound | minimal effective concentration [2] [µg/mL] | further results |
| --- | --- | --- |
| O=c1cnn(-c2ccccc2)c(=O)[nH]1 | 500 | half-life [1]: 8 h |
| O=c1cnn(-c2ccc(S(=O)(=O)Cl)cc2)c(=O)[nH]1 | > 250 |  |
| CN(CCO)S(=O)(=O)c1ccc(-n2ncc(=O)[nH]c2=O)cc1Cl | > 120 |  |
| O=c1cnn(-c2ccc(S(=O)(=O)N3CCSC3)c(Cl)c2)c(=O)[nH]1 | > 120 |  |
| C=CCN(C)S(=O)(=O)c1ccc(-n2ncc(=O)[nH]c2=O)cc1C | 120 |  |
| CCOC(CN(CC(OCC)OCC)S(=O)(=O)c1ccc(-n2ncc(=O)[nH]c2=O)cc1Cl)OCC | 250 |  |
| Cc1cc(-n2ncc(=O)[nH]c2=O)cc(C)c1S(=O)(=O)N(C)C | 60 |  |
| Cc1cc(-n2ncc(=O)[nH]c2=O)ccc1S(=O)(=O)N(C)C1CCCC1 | > 120 |  |
| Cc1cc(-n2ncc(=O)[nH]c2=O)cc(C)c1S(=O)(=O)N1CCOCC1 | 15 | half-life [1]: 1.5 h; Plasma level [3]: 0.95 µg/mL; minimal effective concentration [4]: 15 µg/mL; minimal effective concentration [5]: 50 µg/mL; minimal effective concentration [6]: 30 µg/mL; minimal effective concentration [7]: 15 µg/mL |
| Cc1cc(-n2ncc(=O)[nH]c2=O)cc(Cl)c1S(=O)(=O)N1CCSCC1 | 120 |  |
| CN(C)S(=O)(=O)c1ccc(-n2ncc(=O)[nH]c2=O)cc1Cl | 250 |  |
| O=c1cnn(-c2ccc(S(=O)(=O)N3CCOCC3)cc2)c(=O)[nH]1 | > 250 |  |
| O=c1cnn(-c2ccc(S(=O)(=O)NC3CCCCCCC3)c(Cl)c2)c(=O)[nH]1 | > 250 |  |
| CN(Cc1ccc(Cl)cc1)S(=O)(=O)c1ccc(-n2ncc(=O)[nH]c2=O)cc1Cl | 500 |  |
| O=C1CCN(S(=O)(=O)c2ccc(-n3ncc(=O)[nH]c3=O)cc2Cl)CC1 | > 250 |  |
| Cc1cc(-n2ncc(=O)[nH]c2=O)cc(C)c1S(=O)(=O)Cl | 250 |  |

| Compound | minimal effective concentration [2] [µg/mL] | further results |
| --- | --- | --- |
| CCN(C(C)C)S(=O)(=O)c1ccc(-n2ncc(=O)[nH]c2=O)cc1C | 500 |  |
| Cc1cc(Cl)cc(-n2ncc(=O)[nH]c2=O)c1 | 15 | half-life [8]: 20 h; Plasma level [9]: 21.7 µg/mL |
| CN(c1ccccc1)S(=O)(=O)c1ccc(-n2ncc(=O)[nH]c2=O)cc1Cl | > 250 |  |
| NS(=O)(=O)c1ccc(NS(=O)(=O)c2ccc(-n3ncc(=O)[nH]c3=O)cc2)cc1 | 500 |  |
| O=c1cnn(-c2ccc(S(=O)(=O)N3CCC(Cc4ccccc4)CC3)c(Cl)c2)c(=O)[nH]1 | > 250 |  |
| COc1c(Cl)cc(-n2ncc(=O)[nH]c2=O)cc1Cl | 250 | half-life [1]: 2 h |
| C=CCN(CC=C)S(=O)(=O)c1ccc(-n2ncc(=O)[nH]c2=O)cc1Cl | 250 |  |
| O=c1cnn(-c2cc(Cl)c(S(=O)(=O)N3CCOCC3)c(Cl)c2)c(=O)[nH]1 |  | MEC [10]: 30 p.p.m.; minimal effective concentration [4]: 15 µg/mL; minimal effective concentration [5]: 30 µg/mL |
| NS(=O)(=O)c1ccc(-n2ncc(=O)[nH]c2=O)cc1Cl | > 120 |  |
| O=c1cnn(-c2ccc(S(=O)(=O)N3CCCC3)c(Cl)c2)c(=O)[nH]1 | 250 |  |
| O=c1cnn(-c2cc(Cl)cc(Cl)c2)c(=O)[nH]1 | 4 | half-life [8]: 150 h; half-life [1]: 56 h; Plasma level [9]: 24.3 µg/mL; Plasma level [3]: 14.5 µg/mL |
| O=c1cnn(-c2ccc(S(=O)(=O)Nc3cccc(Cl)c3)c(Cl)c2)c(=O)[nH]1 | > 500 |  |
| O=c1cnn(-c2cc(Cl)c(N3CCOCC3)c(Cl)c2)c(=O)[nH]1 |  | MEC [10]: 15 p.p.m.; minimal effective concentration [11]: 15 µg/mL; minimal effective concentration [12]: 30 µg/mL; minimal effective concentration [13]: 15 µg/mL |
| O=c1cnn(-c2ccc(S(=O)(=O)NCc3ccccc3Cl)c(Cl)c2)c(=O)[nH]1 | > 250 |  |
| Cc1cc(-n2ncc(=O)[nH]c2=O)cc(C)c1S(=O)(=O)N1CCCC1 | 60 |  |
| CCN(CC)S(=O)(=O)c1c(C)cc(-n2ncc(=O)[nH]c2=O)cc1Cl | 250 |  |
